# Published values from different studies.
# Lines come from different studies, so protocols differ.
# Target: Casein kinase I isoform alpha-like (CSNK1A1L, Homo sapiens, UniProt Q8N752)
# One construct used (Q8N752 1-337): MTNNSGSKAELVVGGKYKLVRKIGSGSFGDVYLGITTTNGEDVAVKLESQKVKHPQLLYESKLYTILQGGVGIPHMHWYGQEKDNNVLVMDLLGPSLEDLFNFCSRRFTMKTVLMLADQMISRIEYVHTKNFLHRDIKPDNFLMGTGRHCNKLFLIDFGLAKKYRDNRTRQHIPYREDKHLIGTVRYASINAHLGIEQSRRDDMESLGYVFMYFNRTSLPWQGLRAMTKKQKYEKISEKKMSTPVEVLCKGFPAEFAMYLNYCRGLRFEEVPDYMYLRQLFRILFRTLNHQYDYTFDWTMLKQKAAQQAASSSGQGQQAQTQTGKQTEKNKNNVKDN
SMILES,test,conditions,remaining binding [%]
CCN1CCN(Cc2ccc(C(=O)Nc3ccc(C)c(Oc4ccc5c(c4)CC(=O)N5)c3)cc2C(F)(F)F)CC1,"binding, competition with immobilised ligand",1 µM,100
CCCOc1ccc([C@@H]2[C@@H](C(=O)O)[C@H](c3ccc4c(c3)OCO4)CN2CC(=O)Nc2c(CC)cccc2CC)cc1,"cell-free assay, competition with immobilised ligand",1 µM,94
CN(C)c1nccc(-c2cnn3ncccc23)n1,binding,1 µM,98
Cc1cnc(Nc2ccc(C(=O)N3CCC(N4CCCC4)CC3)cc2)nc1-c1cc2ccccc2s1,"binding, competition with immobilised ligand",1 µM,100
CNC(=O)Nc1ccc2c(c1)CC[C@@]21OC(=O)N(CC(=O)N(Cc2ccc(F)cc2)[C@@H](C)C(F)(F)F)C1=O,"cell-free assay, competition with immobilised ligand",1 µM,88
C[C@@H](c1ccc(-n2cnc3c(N)ncnc32)cc1)N1CCc2nn(C)c(Cc3ccccc3)c2C1=O,"binding, competition with immobilised ligand",0.1 µM,91
C=CC(=O)N1CCC(C(=O)NCC(=O)N2CCN(c3nc(-c4cnc(N)nc4C(F)F)nc(N4CCOCC4)n3)CC2)CC1,"binding, competition with immobilised ligand",1 µM,100
CC(C)CC(=O)N1CCc2nc(-c3ccc(Br)cc3)nc(N(C)Cc3ccccc3)c2C1,"cell-free assay, competition with immobilised ligand",0.1 µM,100
CC1CCCN1c1nccc(-c2cnn3ncccc23)n1 (stereo not drawn),binding,1 µM,100
O=C(c1ccc(Nc2nccc(-c3cc4ccccc4s3)n2)cc1)N1CCC(N2CCCC2)CC1,"binding, competition with immobilised ligand",1 µM,98
COc1cnc(Nc2cccc(S(N)(=O)=O)c2)nc1N1CCN(c2ccccc2)CC1,"binding, competition with immobilised ligand",1 µM,96
CN(C)C(=O)Cn1cc(-c2nc([C@@](C)(c3ccc(-c4cnc(N)nc4)cc3)C3CC3)no2)cn1,"cell-free assay, competition with immobilised ligand",1 µM,100
CN(CCCC(F)(F)F)c1nccc(-c2cnn3ncccc23)n1,binding,1 µM,91
O=C(Nc1c[nH]nc1C(=O)NC1CCNCC1)c1cc(F)cc(F)c1,"binding, competition with immobilised ligand",1 µM,84
N[C@@H]1CCN(c2nccc(-c3cnn4ncccc34)n2)C1,binding,1 µM,100
O=C(NCCCN1CCOCC1)c1ccc(Nc2ncc(Cl)c(-c3ccc(Cl)s3)n2)cc1,"binding, competition with immobilised ligand",1 µM,100
C[C@H](c1ccnc(Nc2nc3ccc(-c4cc(N(C)C)ncn4)cc3[nH]2)c1)N1CCN(C(=O)CC(F)(F)F)CC1,"cell-free assay, competition with immobilised ligand",0.1 µM,94
C[C@H]1CCN(c2nccc(-c3cnn4ncccc34)n2)C1,binding,1 µM,100
COc1ccc2c(c1)O[C@H](c1ccc(OC)c(OC)c1)C[C@@H]2NC(=O)C1(c2ccc3c(c2)OC(F)(F)O3)CC1,"cell-free assay, competition with immobilised ligand",1 µM,100
COc1cnc(Nc2cccc(S(N)(=O)=O)c2)nc1N1CCN(c2ccccc2)C(=O)C1,"binding, competition with immobilised ligand",1 µM,100
COc1ccnn2ncc(-c3ccnc(N(C)C)n3)c12,binding,1 µM,91
